Assay results taken from ChEMBL document CHEMBL2440054, “Largazole Arrests Cell Cycle at G1 Phase and Triggers Proteasomal Degradation of E2F1 in Lung Cancer Cells” (ACS Med Chem Lett, 2013).
The source made the active and inactive calls. The rule behind the calls is not given here.

Tests used:
NCI-H460 [1] = test: Cell cycle arrest in human NCI-H460 cells assessed as accumulation at G2 phase at 0.1 uM after 24 hrs by propidium iodide staining-based flow cytometric analysis (reference value: 9.5%); type: functional
NCI-H460 [2] = test: Cytotoxicity against human NCI-H460 cells assessed as inhibition of colony formation pretreated for 24 hrs followed by seeding measured after 10 days by clonogenic assay; type: functional, cell-based
In short: (§1)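 Soft-agar clonogenic assay. Cells pretreated 24 h with largazole or DMSO, then seeded in 0.3% soft agar upper layer over 0.6% soft agar lower layer. Colonies counted by microscope after 10 days. Mean ± SD of three independent experiments.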

A549 [3] = test: Cell cycle arrest in human A549 cells assessed as accumulation at G2 phase at 0.1 uM after 24 hrs by propidium iodide staining-based flow cytometric analysis (reference value: 3.7%); type: functional
A549 [4] = test: Downregulation of E2F1 protein expression in human A549 cells at 0.1 uM by Western blotting analysis; type: functional, cell-based; conditions: TDE = time-dependent effect
In short: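 A549 cells treated with 0.1 μM largazole over a time course, or with a range of concentrations for 12 h. Lysates Western blotted for E2F1.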

A549 [5] = test: Induction of apoptosis in human A549 cells at 0.3 to 1 uM after 48 hrs by Annexin V and propidium iodide staining-based flow cytometric analysis relative to control; type: functional
In short: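 A549 cells treated for 48 h at 0.3 to 1 μM, stained with Annexin V/PI and analysed by flow cytometry for the apoptotic fraction.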

A549 [6] = test: Cell cycle arrest in human A549 cells assessed as accumulation at G1 phase at 0.1 uM after 24 hrs by propidium iodide staining-based flow cytometric analysis (reference value: 48.3%); type: functional
NCI-H460 [7] = test: Cell cycle arrest in human NCI-H460 cells assessed as accumulation at G1 phase at 0.1 uM after 24 hrs by propidium iodide staining-based flow cytometric analysis (reference value: 58.9%); type: functional
[8] = target: Histone deacetylase 1 (Homo sapiens) (UniProt Q13547); conditions: A549, 0.01 to 1 uM
Histone deacetylase 1 (Homo sapiens), sequence (Q13547 whole entry): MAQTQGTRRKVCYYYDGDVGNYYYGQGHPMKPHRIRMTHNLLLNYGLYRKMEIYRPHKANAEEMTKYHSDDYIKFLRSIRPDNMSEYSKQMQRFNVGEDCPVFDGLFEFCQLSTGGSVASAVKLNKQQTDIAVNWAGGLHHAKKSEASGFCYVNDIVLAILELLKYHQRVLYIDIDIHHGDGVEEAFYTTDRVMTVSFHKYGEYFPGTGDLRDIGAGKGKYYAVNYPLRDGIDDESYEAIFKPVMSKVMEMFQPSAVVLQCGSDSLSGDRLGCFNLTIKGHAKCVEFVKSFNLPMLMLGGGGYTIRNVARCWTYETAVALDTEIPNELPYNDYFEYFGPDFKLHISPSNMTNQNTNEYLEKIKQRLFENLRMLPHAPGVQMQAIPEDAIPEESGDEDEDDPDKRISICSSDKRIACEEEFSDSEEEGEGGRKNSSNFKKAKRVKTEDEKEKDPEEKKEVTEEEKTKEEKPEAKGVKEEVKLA

[9] = target: Transcription factor E2F1 (Homo sapiens) (UniProt Q01094); test: Induction of E2F1 ubiquitination in human A549 cells at 0.1 uM after 8 hrs by immunoprecipitation and Western blotting analysis; type: cell-based
Transcription factor E2F1 (Homo sapiens), sequence (Q01094 whole entry): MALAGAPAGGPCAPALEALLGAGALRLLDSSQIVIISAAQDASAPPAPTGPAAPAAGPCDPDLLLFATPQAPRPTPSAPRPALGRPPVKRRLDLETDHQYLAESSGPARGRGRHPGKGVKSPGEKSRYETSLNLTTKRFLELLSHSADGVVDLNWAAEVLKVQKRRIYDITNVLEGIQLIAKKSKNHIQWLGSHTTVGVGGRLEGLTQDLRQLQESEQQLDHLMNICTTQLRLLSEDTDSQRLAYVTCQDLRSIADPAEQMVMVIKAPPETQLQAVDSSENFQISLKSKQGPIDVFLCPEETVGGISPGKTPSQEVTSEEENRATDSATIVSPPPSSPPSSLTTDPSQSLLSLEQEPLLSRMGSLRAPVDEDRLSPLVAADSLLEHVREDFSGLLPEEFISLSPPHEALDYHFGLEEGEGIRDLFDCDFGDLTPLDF
In short: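 Lysates of A549 cells given 0.1 μM largazole for 8 h were immunoprecipitated with anti-E2F1 and probed by Western blot with anti-ubiquitin.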

[10] = target: Histone deacetylase 1 (Homo sapiens) (UniProt Q13547); conditions: A549, 0.1 uM
[11] = Cytotoxicity against human 16HBE cells after 48 hrs by CCK-8 assay; type: cell-based; conditions: 16HBE14o-
In short: (§2)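 Cells treated with a range of largazole concentrations for 48 h. Proliferation read by CCK-8 assay; IC50 derived from the concentration series.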

A549 [12] = test: Cytotoxicity against human A549 cells assessed as inhibition of colony formation pretreated for 24 hrs followed by seeding measured after 10 days by clonogenic assay; type: functional, cell-based; in short: as §1
A549 [13] = test: Cell cycle arrest in human A549 cells assessed as accumulation at S phase at 0.1 uM after 24 hrs by propidium iodide staining-based flow cytometric analysis (reference value: 48%); type: functional
[14] = target: Histone deacetylase 1 (Homo sapiens) (UniProt Q13547); conditions: A549, 0.1 uM; remark: listed apart in the source
A549 [15] = test: Induction of apoptosis in human A549 cells assessed as downregulation of pro-caspase-9 protein expression at 0.1 uM after 48 hrs by Western blotting analysis; type: functional, cell-based
In short: (§3)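 A549 cells given largazole 0.1 μM for indicated times, lysed, and Western blotted for pro-/cleaved caspase-9, caspase-8, pro-/active caspase-3 and PARP.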

A549 [16] = test: Induction of apoptosis in human A549 cells assessed as effect on caspase-8 protein expression at 0.1 uM after 48 hrs by Western blotting analysis; type: functional, cell-based; in short: as §3
[17] = target: Histone deacetylase 1 (Homo sapiens) (UniProt Q13547); conditions: A549, 0.1 uM; remark: listed apart in the source
[18] = target: Histone deacetylase 1 (Homo sapiens) (UniProt Q13547); conditions: 16HBE, 0.1 uM
NCI-H460 [19] = test: Cell cycle arrest in human NCI-H460 cells assessed as accumulation at S phase at 0.06 uM after 24 hrs by propidium iodide staining-based flow cytometric analysis (reference value: 31.6%); type: functional
[20] = target: Transcription factor E2F1 (Homo sapiens) (UniProt Q01094); test: Induction of E2F1 degradation in human NCI-H1975 cells at 0.1 uM after 12 to 24 hrs by Western blotting analysis; type: cell-based
In short: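 Each cell line (16-HBE, 95D, L78, H1975, H460) treated with 0.1 μM largazole for indicated times. Lysates Western blotted for E2F1.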

[21] = Cytotoxicity against human L78 cells after 48 hrs by CCK-8 assay; type: functional, cell-based; conditions: L78, 48 h; in short: as §2
[22] = target: Histone deacetylase 1 (Homo sapiens) (UniProt Q13547); conditions: NCI-H460, 0.1 uM
[23] = target: Histone deacetylase 1 (Homo sapiens) (UniProt Q13547); conditions: NCI-H1975, 0.1 uM
[24] = Cytotoxicity against human H466 cells after 48 hrs by CCK-8 assay; type: functional, cell-based; conditions: H466, 48 h; in short: as §2
A549 [25] = test: Growth inhibition of human A549 cells at 0.1 uM after 24 to 48 hrs by trypan blue exclusion assay; type: functional, cell-based
In short: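 Cells treated with largazole for indicated times. Viability evaluated by trypan blue exclusion.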

A549 [26] = test: Induction of apoptosis in human A549 cells assessed as increase in cleaved caspase-3 level at 0.1 uM after 48 hrs by Western blotting analysis; type: functional, cell-based
In short: (§4)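 A549 cells exposed to 0.1 μM for a time course, then lysed and Western blotted. Read-outs are pro- and cleaved caspase-9, pro- and active caspase-3, and cleaved PARP.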

A549 [27] = test: Effect on CDK2 protein expression in human A549 cells at 0.1 uM after 6 to 36 hrs by Western blotting analysis; type: functional, cell-based
In short: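 A549 cells exposed to 0.1 μM largazole over a time course, lysed, and Western blotted for cyclin D1, CDK2, CDK4, p21 and p27.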

A549 [28] = test: Induction of apoptosis in human A549 cells assessed as increase in PARP cleavage at 0.1 uM after 48 hrs by Western blotting analysis; type: functional, cell-based; in short: as §4
A549 [29] = test: Induction of apoptosis in human A549 cells assessed as decrease in pro-caspase-3 level at 0.1 uM after 48 hrs by Western blotting analysis; type: functional, cell-based; in short: as §3
[30] = target: Transcription factor E2F1 (Homo sapiens) (UniProt Q01094); test: Induction of E2F1 translocation from nucleus to cytoplasm in human A549 cells at 0.1 uM after 12 to 24 hrs by DAPI staining-based immunofluorescence analysis; type: cell-based
In short: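 A549 cells given 0.1 μM largazole for 12 to 24 h. Immunofluorescence with anti-E2F1 antibody, nuclei counterstained with DAPI.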

**Q.** Which results are given for `CCCCCCCC(=O)SCC/C=C/[C@@H]1CC(=O)NCc2nc(cs2)C2=N[C@@](C)(CS2)C(=O)N[C@@H](C(C)C)C(=O)O1` [LARGAZOLE]?
**A.** Activity (NCI-H460 [1]): 5.3%; inhibition (NCI-H460 [2]): Dose-dependent effect; Activity (A549 [3]): 3.3%; Activity (A549 [4]): tde; Activity (A549 [5]): <=70%; Activity (A549 [6]): 88.2%; Activity (NCI-H460 [7]): 84.1%; inhibition [8]: Active; Activity [9]: Active; inhibition [10]: Active; IC50 [11]: > 10000 nM; inhibition (A549 [12]): Dose-dependent effect; Activity (A549 [13]): 8.5%; inhibition [14]: Active; Activity (A549 [15]): Active; Activity (A549 [16]): inactive; inhibition [17]: Active; inhibition [18]: Active; Activity (NCI-H460 [19]): 10.4%; Activity [20]: Active; IC50 [21]: 570 nM; inhibition [22]: Active; inhibition [23]: Active; IC50 [24]: 520 nM; growth inhibition (GI) (A549 [25]): Active; Activity (A549 [26]): Active; Activity (A549 [27]): inactive; Activity (A549 [28]): Active; Activity (A549 [29]): Active; Activity [30]: Active
